Experimental data published in ChEMBL document CHEMBL1141164, “Design and synthesis of a series of melamine-based nitroheterocycles with activity against Trypanosomatid parasites” (J Med Chem, 2005).
“And” between values parts separate entries of the source, which are not always exact repeats. Equal values may be shown once.

Legend:
Trypanosoma cruzi [1] = experiment: In vitro inhibitory concentration against intracellular amastigotes of Trypanosoma cruzi in rat skeletal myoblasts incubated for 37 degree C for 4 days; assay type: functional, organism-based; details: 96 h
Method in brief: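 L-6 myoblasts seeded at 2000 cells/well in RPMI 1640 with 10% FBS and 2 mM L-glutamine. After 24 h, 5000 T. cruzi Tulahuen C2C4 (LacZ) trypomastigotes added with serial drug dilution. Incubated 4 days at 37 °C in 5% CO2, then CPRG/Nonidet added.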

[2] = tested on: Trypanosoma brucei brucei; experiment: In vitro inhibitory concentration against blood stream Trypanosoma brucei brucei AT1 wild type incubated for 72 h at 37 degree C; assay type: functional, organism-based
Method in brief: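 Wild-type T. b. brucei trypomastigotes, tested alongside the P2 knockout (TbAT1-/-). Alamar Blue viability assay used to derive IC50 values.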

[3] = tested on: Trypanosoma brucei rhodesiense; experiment: Inhibitory concentration in vitro against blood stream Trypanosoma brucei rhodesiense incubated for 72 hr at 37 degree C; assay type: functional, organism-based
Method in brief: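 T. b. rhodesiense STIB900 trypomastigotes, a 1982 human isolate from Tanzania, grown in minimum essential medium with 2-mercaptoethanol and 15% heat-inactivated horse serum. Drug dilutions 90 to 0.123 μg/mL, 72 h at 37 °C, 5% CO2.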

L6 = experiment: Concentration causing cytotoxicity to 50% of L-6 rat skeletal myoblasts; assay type: functional, cell-based
Method in brief: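 L-6 rat skeletal myoblasts run in the same Alamar Blue assay as the trypanosome screen. Serial dilutions spanning 90 to 0.123 μg/mL, 72 h at 37 °C under 5% CO2, then Alamar Blue for a further 2–4 h. Fluorescence read at ex 536/em 588 nm and expressed as % of control to give IC50.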

Mus musculus [4] = experiment: In vivo antitrypanosomal activity at a dose of 4*20 mg/kg, i.p., in mice infected with Trypanosoma brucei brucei STIB 795 strain; 0/4; assay type: functional
Mus musculus [5] = experiment: In vivo antitrypanosomal activity at a dose of 4*20 mg/kg, i.p., in mice infected with Trypanosoma brucei brucei STIB 795 strain, measured as survival days (control 7 days); assay type: functional
Leishmania donovani [6] = experiment: Inhibitory concentration in vitro against intracellular amastigotes of Leishmania donovani in mouse peritoneal macrophages incubated for 96 hr at 27 degree C
[7] = molecular target: T1, Nucleoside transporter 2 (Trypanosoma brucei brucei) (UniProt Q9U763); experiment: In vitro inhibitory concentration against P2 aminopurine transporter of Trypanosoma brucei brucei 427 adenosine (0.5 uM) uptake in presence of 1 mM inosine
T1 sequence (whole entry): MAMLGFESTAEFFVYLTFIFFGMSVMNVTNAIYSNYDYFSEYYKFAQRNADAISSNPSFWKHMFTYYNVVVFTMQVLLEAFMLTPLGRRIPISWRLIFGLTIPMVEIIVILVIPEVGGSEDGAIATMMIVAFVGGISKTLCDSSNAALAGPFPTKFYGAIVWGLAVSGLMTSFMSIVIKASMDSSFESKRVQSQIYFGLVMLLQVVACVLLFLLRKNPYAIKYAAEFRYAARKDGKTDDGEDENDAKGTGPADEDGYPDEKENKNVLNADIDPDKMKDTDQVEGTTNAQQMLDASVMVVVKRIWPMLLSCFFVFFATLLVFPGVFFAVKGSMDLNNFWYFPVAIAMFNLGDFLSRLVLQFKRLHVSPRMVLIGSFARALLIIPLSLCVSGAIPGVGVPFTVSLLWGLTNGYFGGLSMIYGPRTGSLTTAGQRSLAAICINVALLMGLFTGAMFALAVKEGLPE
Method in brief: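 Blood-purified T. b. brucei 427 held on ice in Carter's buffered saline. Uptake of radiolabeled adenosine fixed at 0.5 μM via P2, measured with 1 mM inosine present to block P1, by centrifugation through oil over a range of inhibitor concentrations. IC50 obtained by plotting inhibition against inhibitor concentration.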

[8] = tested on: Trypanosoma brucei brucei; experiment: In vitro inhibitory concentration against blood stream Trypanosoma brucei brucei AT1 knockout mutant with a non functional P2 transporter incubated for 72 h at 37 degree C; assay type: organism-based
Method in brief: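 Bloodstream T. b. brucei trypomastigotes, wild type or P2 transporter knockout (TbAT1-/-), were tested side by side. Viability was read by Alamar Blue fluorescence and IC50 values were determined.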

Mus musculus [9] = experiment: In vivo antitrypanosomal activity at a dose of 4*5 mg/kg, i.p., in mice infected with Trypanosoma brucei brucei STIB 795 strain, measured as survival days (control 7 days); assay type: functional
Mus musculus [10] = experiment: In vivo antitrypanosomal activity at a dose of 4*20 mg/kg, i.p., in mice infected with Trypanosoma brucei rhodesiense STIB 900 strain, measured as survival days (control 7 days); ND is not determined; assay type: functional
Mus musculus [11] = experiment: In vivo antitrypanosomal activity at a dose of 4*5 mg/kg, i.p., in mice infected with Trypanosoma brucei brucei STIB 795 strain; 4/4; assay type: functional
Mus musculus [12] = experiment: In vivo antitrypanosomal activity at a dose of 4*20 mg/kg, i.p., in mice infected with Trypanosoma brucei rhodesiense STIB 900 strain, measured as cured/infected; 0/4; assay type: functional
Leishmania donovani [13] = experiment: Inhibitory concentration in vitro against intracellular amastigotes of Leishmania donovani in mouse peritoneal macrophages incubated for 96 hr at […]; tox is toxic to macrophages
Mus musculus [14] = experiment: In vivo antitrypanosomal activity at a dose of 4*20 mg/kg, i.p., in mice infected with Trypanosoma brucei brucei STIB 795 strain; 4/4; assay type: functional
Mus musculus [15] = experiment: In vivo antitrypanosomal activity at a dose of 4*20 mg/kg, i.p., in mice infected with Trypanosoma brucei rhodesiense STIB 900 strain, measured as survival days (control 6.5 days); assay type: functional
Mus musculus [16] = experiment: In vivo antitrypanosomal activity at a dose of 4*20 mg/kg, i.p., in mice infected with Trypanosoma brucei rhodesiense STIB 900 strain; 1/4; assay type: functional
Trypanosoma cruzi [17] = experiment: In vivo activity at a dose of 25 mg/kg, i.p., for 5 doses in rodent model with Trypanosoma cruzi, measured as survival days (control 13 days); details: route intraperitoneal
Trypanosoma brucei [18] = experiment: Inhibitory concentration against RAD51-/- mutant Trypanosoma brucei
Trypanosoma brucei [19] = experiment: Inhibitory concentration against wild-type (427) Trypanosoma brucei; assay type: functional, organism-based
Mus musculus [20] = experiment: In vivo antitrypanosomal activity at a dose of 4*20 mg/kg, i.p., in mice infected with Trypanosoma brucei rhodesiense STIB 900 strain; 2/4; assay type: functional
Trypanosoma cruzi [21] = experiment: In vivo activity at a dose of 50 mg/kg, i.p., for 5 doses in mice infected with Trypanosoma cruzi, measured as survival days (control 13 days); details: ip, 312 h
Mus musculus [22] = experiment: In vivo antitrypanosomal activity at a dose of 4*20 mg/kg, i.p., in mice infected with Trypanosoma brucei rhodesiense STIB 900 strain, measured as survival days (control 7 days); assay type: functional
Trypanosoma cruzi [23] = experiment: In vivo activity at a dose of 50 mg/kg, i.p., for 5 doses in mice infected with Trypanosoma cruzi, measured as survival days (control 13 days)

SMILES	IC50 (Trypanosoma cruzi [1]) [µM]	IC50 [2] [µM]	IC50 [3] [µM]	IC50 (L6) [µM]	Survival (Mus musculus [5]) [days]	IC50 (Leishmania donovani [6]) [µM]	IC50 [7] [µM]	IC50 [8] [µM]	IC50 (Trypanosoma brucei [18]) [µM]	IC50 (Trypanosoma brucei [19])	other results
Nc1nc(N)nc(N/N=C/c2ccccc2[N+](=O)[O-])n1	328	> 75	36.5	–	–	–	–	–	–	–	–
CNc1nc(NC)nc(N/N=C/c2ccc([N+](=O)[O-])o2)n1	0.24	–	0.01	44.1	5.25	3.14	–	–	–	–	Cured/Infected (Mus musculus [4]): 0
NNc1nc(N)nc(N)n1	–	> 200	–	–	–	–	11.9	> 200	–	–	–
N=C(N)c1ccc(OCCCCCOc2ccc(C(=N)N)cc2)cc1 [PENTAMIDINE]	–	–	–	–	–	–	–	–	–	–	Survival (Mus musculus [9]): >60 days; Survival (Mus musculus [10]): 42.75 days; Cured/Infected (Mus musculus [11]): 4; Cured/Infected (Mus musculus [12]): 0
Nc1nc(N)nc(N/N=C/c2ccco2)n1	> 400	16.5	12.9	> 400	–	–	15.9	29.3	–	–	IC50 (Leishmania donovani [13]): Toxic
Nc1nc(N)nc(N/N=C/c2ccc([N+](=O)[O-])o2)n1	2.1	0.23	0.025	183	>60	> 12.5	22.9	0.38	0.1	0.08 µM	Cured/Infected (Mus musculus [14]): 4; Survival (Mus musculus [15]): 35.25 days; Cured/Infected (Mus musculus [16]): 1; Survival (Trypanosoma cruzi [17]): 13 days; IC50 (Trypanosoma brucei [19]; Trypanosoma brucei): 0.08 µM
CC1CS(=O)(=O)CCN1/N=C/c1ccc([N+](=O)[O-])o1 (configuration not stated) [NIFURTIMOX]	1.5	5.6	1.5	68	–	68	–	–	4.3	4.1 µM and 11.4 µM	–
N#Cc1ccc(/C=N/Nc2nc(N)nc(N)n2)o1	122	–	46.3	–	–	–	–	–	–	–	–
CNc1nc(N)nc(N/N=C/c2ccc([N+](=O)[O-])o2)n1	0.39	0.13	0.018	48.9	>60	0.75	–	0.06	0.07	0.08 µM	Cured/Infected (Mus musculus [14]): 4; Cured/Infected (Mus musculus [20]): 2; inhibition in vivo at 50 mg/kg (Trypanosoma cruzi [21]): 27.8%; Survival (Mus musculus [22]): >38.5 days; Survival (Trypanosoma cruzi [23]): 13 days; IC50 (Trypanosoma brucei [19]; Trypanosoma brucei): 0.08 µM
